# Shown is part of a subset that was picked to be rich in hits.
# Lmaj promast: reduces viability of Leishmania major promastigotes; resazurin fluorescence viability; inhibition, % at 10 µM; 9% of 200,000 active; AID 1063; in the data active means inhibition above about 50%;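 further: promastigotes grown with compound for 44 hours at 28 °C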
# MPTP inh: inhibitors of mitochondrial permeability transition pore; inhibition, % at 10 µM; 1.4% of 360,000 active; isolated mouse mitochondria, Ca2+ swelling absorbance, 30 min;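 active means inhibition of 50% or more, scaled per plate between neutral and stimulator controls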;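 further: 0% = DMSO wells given calcium and 100% = 1 mM EGTA wells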
# DTT redox prof: compounds producing H2O2 with reducing agent – biochemical, NIH compound library profiling, artefact control for MLSCN library redox annotation, primary screen; DTT-dependent redox cycling H2O2, phenol red/HRP absorbance; 100% = 100 µM peroxide control, 0% = buffer; activation, % at 10 µM; 0.03% of 200,000 active; AID 878;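 active means activation of at least 50% relative to the plate's high and low controls in the primary single-dose screen; inactive means activation below 50%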;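 further: compound incubated with DTT at 0.8 mM final as the reducing agent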
# Lipid droplet: modulators of hepatic lipid droplet formation; AML12 mouse hepatocytes, oleate lipid droplets, BODIPY imaging; inhibition, % at 6.5 µM; AID 1656; 0.4% of 240,000 active;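 active means lipid droplet intensity inhibited by at least 50%, with more than 500 cells counted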
#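 Assay system: AML12 mouse liver cells | Compound dosing: One dose, 6.5 µM compound | Read-out basis: Droplet intensity reduction, % inhibition | Measured by: Fluorescence imaging, 20x objective, two fields per well | Schedule: Overnight treatment with compound plus oleate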
# T cruzi repl: blocks replication of Trypanosoma cruzi; inhibition, % (concentration not given with the values); 1.4% of 300,000 active; AID 1885; T. cruzi beta-gal in NIH3T3, luminescence, 90 h;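 active means mean inhibition across valid replicates above about 55%, limit read from the data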;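 further: signal also drops with host cell toxicity which is not excluded here; 0% = plate median of DMSO wells and 100% = zero luminescence signal; higher percent means less beta-gal luminescence so fewer parasites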
#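 Incubation – ≥90 h infection period, 3 h prior cell attachment · System – NIH/3T3 fibroblasts plus reporter T. cruzi · Doses – compound pinned at 50 nL/well, DMSO · Read-out basis – percent inhibition of parasite-derived β-gal signal · Signal – luminescent β-galactosidase signal after 60 min lysis · Also added – 5000 T. cruzi trypomastigotes/well · Medium – Low-serum DMEM with 2% FBS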
# The depositor's hits bear a star; nt = no result given.
SMILES,Lmaj promast,MPTP inh,DTT redox prof,Lipid droplet,T cruzi repl
CCn1nc(C)c(CN2CCCC(CO)(Cc3ccccc3)C2)c1C (configuration not stated),61*,0,-2,8,11
CCC(C)NS(=O)(=O)c1ccc(F)c(C(=O)Nc2c(F)cc(F)cc2Br)c1 (configuration not stated),17,0,-1,-19,-17
CN1CCN(/N=C/c2ccc(N(C)c3ccccc3)cc2)CC1,83*,0,-1,-4,45
CCOC(=O)c1ccc(S(=O)(=O)NCCN(CC)CC)cc1,-1,0,-2,4,-4
O=C(NNc1cc(Br)c(O)c(Br)c1)c1ccccc1,88*,37,1,14,54
O=C(OCC(=O)N1CCCCC1)c1cc(NS(=O)(=O)c2ccc(Cl)c([N+](=O)[O-])c2)ccc1O,1,3,0,-9,-17
COc1ccc(Cl)cc1NC(=O)c1[nH]c(C)c(C(C)=O)c1C,nt,0,nt,nt,-5
CCC(C)NCCOc1cccc(Br)c1 (configuration not stated),14,0,-1,17,9
CN(C)CCCN(C(=O)c1ccc2c(c1)OCCO2)c1nc2ccc(Cl)cc2s1,nt,0,nt,-8,42
CCCn1c(CC)nc([N+](=O)[O-])c1S(=O)(=O)c1ccccc1,100*,-1,4,nt,-3
COc1ccc(OC)c(CN2C(=O)CN(S(C)(=O)=O)CC2(C)C(=O)NC(C)C)c1 (configuration not stated),nt,-2,nt,nt,nt
COc1cc(NC(=O)CCN2CCN(C/C=C/c3ccccc3)CC2)cc(OC)c1,nt,0,nt,-12,58*
CSc1nc(N2CCOCC2)c2ccccc2n1,51*,1,3,1,16
CCCCN(CCCC)Cc1cc(=O)oc2ccccc12,nt,-2,nt,nt,nt
C/C(=N\NC(=O)c1c(Br)c(C)nn1C)c1ccc(NC(=O)C(C)Oc2ccc(Cl)cc2C)cc1 (configuration not stated),98*,0,-4,nt,16
O=C(NCCc1ccccc1)c1ccc2c(=O)[nH]c3c(C(=O)NCC4CCCO4)sc(=S)n3c2c1 (configuration not stated),nt,0,nt,-1,-6
COc1cccc(C(=O)OCCN2CCOCC2)c1,-4,0,0,-8,-7
Cn1cc(CN2CCCC(CO)(Cc3ccccc3)C2)c2ccccc21 (configuration not stated),43,3,-1,-2,67*
O=C(NCCN1CCN(Cc2ccccc2)CC1)c1ccc(CS(=O)(=O)c2ccc(Br)cc2)o1,nt,-2,nt,-6,32
COc1ccc(N2CCN(C(=O)c3c(C)nn(-c4ccccc4)c3C)CC2)cc1,50*,1,0,-8,-9
COc1ccc(N(C(=O)CNC(=O)c2ccco2)C(C(=O)NCC2CCCO2)c2ccccc2)cc1 (configuration not stated),nt,0,nt,6,-2
COc1ccc(C(=O)Oc2c(CN3CCOCC3)cc(Cl)c3cccnc23)cc1,97*,-11,0,-12,42
Cc1cc(C)n(C(=O)/C(C#N)=C/N(C)C)n1,-1,0,-1,-1,-11
COC(=O)c1cccc(Oc2cccc(Cl)n2)c1,2,-3,-2,-3,6
CN(C)c1ccc(N/C=C/C(=O)C(C)(C)C)cc1,54*,-2,0,-1,42
SMILES,Lmaj promast,MPTP inh,DTT redox prof,Lipid droplet,T cruzi repl
c1ccc2c(c1)nc(N1CCCCC1)c1ccccc12,nt,-1,nt,-4,6
CCOC(=O)c1cc2c(=O)n3ccccc3nc2n(CC(C)C)c1=NC(=O)c1ccco1,43,0,0,-3,16
O=C(O)c1ccc(-n2ncc(Cl)c(Cl)c2=O)cc1,nt,0,nt,nt,nt
Cc1ccc2nc(C3CCCN(C(=S)Nc4cccc(C)c4C)C3)[nH]c2c1 (configuration not stated),82*,3,3,nt,32
COc1cc(N=C2C(=O)N3c4c(cccc42)C(C)=CC3(C)C)cc(OC)c1,61*,0,0,7,13
O=C(Nc1ccccc1C(=O)Nc1ccccn1)c1ccc([N+](=O)[O-])cc1,7,0,-2,4,19
Cc1n[nH]c(C)c1S(=O)(=O)N1CCCC(C(=O)N2CCN(c3ccc(Cl)cc3)CC2)C1 (configuration not stated),52*,1,2,nt,nt
Cc1cccc(NC(=O)CCCc2ccccc2)c1,nt,0,nt,-9,1
O=C1c2cccc3cccc(c23)C(=O)N1CC1CCN(S(=O)(=O)c2ccc(F)cc2)CC1,98*,-2,1,-10,23
Cn1c(NCCCN2CCOCC2)nc2c1c(=O)n(Cc1ccc(Cl)cc1)c(=O)n2C,74*,-1,0,nt,-3
CCOC(=O)N1CCN(C(=O)c2ccc(CS(=O)c3ccccc3)o2)CC1 (configuration not stated),nt,-1,nt,-28,-13
CC(C)(CO)NCc1ccccc1OCC(=O)Nc1ccccc1,49,0,1,10,5
CC1CC(OCC(O)CN2CCN(Cc3ccccc3)CC2)CC(C)(C)C1 (configuration not stated),93*,46,-11,-3,27
CCOc1cc(N2CCOCC2)c(OCC)cc1NC(=O)CN1C(=O)NC2(CCCCC2C)C1=O (configuration not stated),nt,-1,nt,nt,nt
Oc1ccccc1CNc1nc2ccccc2n1CCN1CCCCC1,24,1,0,-2,-13
COCC(=O)Nc1ccccc1Br,54*,-1,0,-26,-1
Cc1ccc(C(=O)N/C(=C\c2ccccc2)C(=O)NCCCn2ccnc2)cc1,-2,-1,-1,-10,-14
O=S(=O)(c1cccc(F)c1)N1CCN(c2nc(-c3cccnc3)nc3ccccc23)CC1,nt,-2,nt,nt,nt
CCNc1nc(NCC)nc(SCCOC(=O)Nc2ccc(Cl)cc2Cl)n1,3,7,1,4,4
CCOC(=O)/C(=N\Nc1ccc(OC)cc1)c1csc(Nc2ccccc2)n1,1,8,-1,18,81*
CCCCc1ccc(NC(=O)COc2ccc(C(=O)Nc3ccccc3C)cc2)cc1,13,nt,0,9,-18
Cc1ccccc1OCc1nc2ccccc2c(=O)n1/N=C/c1c[nH]c2ccccc12,2,2,0,0,43
C/C(=N\NC(=O)C1COc2ccccc2O1)c1ccccn1 (configuration not stated),99*,-3,0,-71,-19
COC1(C)CC2C(CC1OC(=O)c1cc([N+](=O)[O-])cc([N+](=O)[O-])c1)C2(C)C (configuration not stated),100*,1,0,-13,48
